This is an account of results in ChEMBL document CHEMBL4431379, “Diverging Novobiocin Anti-Cancer Activity from Neuroprotective Activity through Modification of the Amide Tail” (ACS Med Chem Lett, 2016).

The target of experiment [1] is T1, Heat shock protein HSP90 (Homo sapiens) (UniProt P07900+P08238). The experiment in a line: Inhibition of Hsp90 in human PC3MM2 cells assessed as downregulation of Her2 at 0.5 to 3 times IC50 after 24 hrs by Western blot analysis. The class given is cell-based. In a few lines: (§1)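 PC3-MM2 cells treated 24 h at a high (3 × IC50) and a low (0.5 × IC50) concentration. Hsp90 client protein levels measured by Western blot with actin as loading control.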
(In general: In western blotting, separated proteins are transferred to a membrane and probed.)

A further experiment has as its system SK-BR-3. Kind of experiment: Antiproliferative activity against human SK-BR-3 cells. The class given is functional, cell-based. The essentials: (§2)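 Antiproliferative assay in SkBr3 (Her2-overexpressing breast) and PC3-MM2 (androgen-independent prostate) cancer cells. IC50 in μM given as mean ± standard deviation of at least two separate experiments, each run in triplicate.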

Experiment [2] in a line: Antiproliferative activity against human PC3MM2 cells. The class given is functional, cell-based. The essentials:
as §2

For experiment [3], the target named is T1, Heat shock protein HSP90 (Homo sapiens). The experiment in a line: Inhibition of Hsp90 in human PC3MM2 cells assessed as suppression of firefly luciferase rematuration at 0.02 to 20 uM incubated for 1 hr by luciferase reporter gene assay. Format: cell-based. The essentials: (§3)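 Hsp90-dependent refolding of thermally denatured firefly luciferase in PC3-MM2 cells. Compounds tested from 0.02 to 20 μM.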
For orientation: In a reporter assay the amount or activity of a reporter protein is the signal.

Experiment [4] has the same target. The experiment in a line: Induction of HSP90-mediated HSF1 expression in human PC3MM2 cells at 10 uM after 24 hrs by Western blot analysis. Format: cell-based. In a few lines: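 PC3-MM2 cells exposed to 10 μM of each compound for 24 h. HSF1 measured by Western blot relative to β-actin.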
Experiment [5] shares this target. Kind of experiment: Inhibition of Hsp90 in human PC3MM2 cells assessed as downregulation of Akt at 0.5 to 3 times IC50 after 24 hrs by Western blot analysis. The class given is cell-based. The essentials: as §1
Experiment [6] shares this target. The experiment in a line: Inhibition of Hsp90 in human PC3MM2 cells assessed as downregulation of Raf1 at 0.5 to 3 times IC50 after 24 hrs by Western blot analysis. Format: cell-based. The essentials: as §1
For experiment [7] the target is unchanged. Kind of experiment: Induction of Hsp90 in human PC3MM2 cells at 0.5 to 3 times IC50 after 24 hrs by Western blot analysis. Format: cell-based. In a few lines:
as §1

The species named for experiment [8] is Homo sapiens. The experiment in a line: Inhibition of Hsp90alpha/Aha1 interaction in human PC3MM2 cells assessed as remaining Hsp90alpha/Aha complex levels at 50 uM after 24 hrs by Western blot analysis (reference value: 98 to 100 %). Format: cell-based.
The species named for the next experiment is Rattus norvegicus. The experiment in a line: Neuroprotective activity in rat 50B11 cells assessed as maximal respiratory capacity at 5 uM after 24 hrs in presence of oligomycin/FCCP/rotenon/antimycin by extracellular flux analysis.
For experiment [9], the species on record is Homo sapiens. The experiment in a line: Inhibition of Hsp90alpha/Aha1 interaction in human PC3MM2 cells assessed as remaining Hsp90alpha/Aha complex levels at 35 uM after 24 hrs by Western blot analysis (reference value: 98 to 100 %). Format: cell-based.
The target in experiment [10] is T1, Heat shock protein HSP90 (Homo sapiens). The experiment in a line: Effect on Hsp90 in human PC3MM2 cells assessed as stimulation of firefly luciferase rematuration at 0.02 to 20 uM incubated for 1 hr by luciferase reporter gene assay. Format: cell-based. The essentials:
as §3

The species named for experiment [11] is Homo sapiens. Kind of experiment: Inhibition of Hsp90alpha/Aha1 interaction in human PC3MM2 cells assessed as remaining Hsp90alpha/Aha complex levels at 100 uM after 24 hrs by Western blot analysis (reference value: 98 to 100 %). Format: cell-based.
The target of experiment [12] is T1, Heat shock protein HSP90 (Homo sapiens). The experiment in a line: Inhibition of Hsp90 in human PC3MM2 cells assessed as downregulation of Her2 at 100 uM after 24 hrs by Western blot analysis. The class given is cell-based.
For experiment [13] the target is unchanged. Kind of experiment: Inhibition of Hsp90 in human PC3MM2 cells assessed as downregulation of Akt at 100 uM after 24 hrs by Western blot analysis. Format: cell-based.
The target is the same in experiment [14]. The experiment in a line: Inhibition of Hsp90 in human PC3MM2 cells assessed as downregulation of Raf1 at 100 uM after 24 hrs by Western blot analysis. Format: cell-based.

Activity calls are given as the source filed them. The calls are words filed in the database; no cut-off is given here.

As a reminder, the IC50 is the concentration needed to halve the response being measured. Higher therefore signals weaker potency in that assay. Turning to `CCCCCC(=O)Nc1cc2ccc(O[C@@H]3OC(C)(C)[C@H](OC)[C@@H](O)[C@H]3O)c(C)c2oc1=O`, the “Her2 downregulation (active/inactive call)” value in [1] is “Active”. Moreover, the results for the concentration for half-maximal inhibition (IC50) (with SK-BR-3; in experiment [2]) were 84 µM and 53.7 µM, respectively. Further, the inhibition entry in experiment [3] was “Active”. Moreover, in experiment [4], the fold change (FC) is 0.6. The “Akt downregulation (active/not active)” value in experiment [5] is “Active”. Moreover, in experiment [6], the “Raf1 downregulation (active/not active)” value is “Active”. Further, the result in experiment [7] was inactive. In the experiment listed under Homo sapiens [8], the Activity is 46%. In addition, the outcome in the experiment filed under Rattus norvegicus was Active.

For `CCCCCCC(=O)Nc1cc2ccc(O[C@@H]3OC(C)(C)[C@H](OC)[C@@H](O)[C@H]3O)c(C)c2oc1=O`, in experiment [1], the “Her2 downregulation (active/inactive call)” value is “Active”. Besides, the IC50 with SK-BR-3 was found to be 58.3 µM; in experiment [2], 34.7 µM. Further, the inhibition result in [3] was “Active”. Besides, in experiment [4], the fold change (FC) turned out to be 0.6. The “Akt downregulation (active/not active)” value in [5] is “Active”. In addition, the “Raf1 downregulation (active/not active)” value in [6] is “Active”. The result in [7] was inactive. Besides, the Activity in the experiment listed under Homo sapiens [9] amounted to 38%. For the same compound, the outcome in the experiment listed under Rattus norvegicus was Active.

Regarding `CO[C@@H]1[C@@H](O)[C@@H](O)[C@H](Oc2ccc3cc(NC(C)=O)c(=O)oc3c2C)OC1(C)C`, the figures for the IC50 (in the experiment with SK-BR-3; in experiment [2]) were more than 900 µM and more than 500 µM, respectively. For the same compound, the outcome (in [10]; in the experiment filed under Rattus norvegicus) was Active. For the same compound, the inhibition entry in experiment [3] was “inactive”. Moreover, the fold change (FC) in [4] lay within 2 to 3.7. The remaining Hsp90alpha/Aha1 complex level in the experiment filed under Homo sapiens [11] was 68 to 70%.

With `CCCCC(=O)Nc1cc2ccc(O[C@@H]3OC(C)(C)[C@H](OC)[C@@H](O)[C@H]3O)c(C)c2oc1=O`, the IC50 in the experiment on SK-BR-3 stood at 118 µM; in experiment [2], 317 µM. Also, the outcome (in experiment [10]; in the experiment listed under Rattus norvegicus) was Active. Besides, the inhibition result in experiment [3], in experiment [12], in experiment [13] and in experiment [14] was “inactive” each time. The fold change (FC) in experiment [4] was 1.5. Besides, the remaining Hsp90alpha/Aha1 complex level in the experiment filed under Homo sapiens [11] came to 72%.

Consider `CO[C@@H]1[C@@H](O)[C@@H](O)[C@H](Oc2ccc3cc(NC(=O)C4CCC4)c(=O)oc3c2C)OC1(C)C`, for which the IC50 in the experiment on SK-BR-3 worked out at 220 µM; in [2], 284 µM. In addition, the fold change (FC) in experiment [4] was 4. Further, the inhibition entry in [12], in [13] and in [14] was “inactive” throughout. The remaining Hsp90alpha/Aha1 complex level in the experiment filed under Homo sapiens [11] stood at 54%. Also, the outcome in the experiment listed under Rattus norvegicus was Active.

Regarding `CO[C@@H]1[C@@H](O)[C@@H](O)[C@H](Oc2ccc3cc(NC(=O)C4CC4)c(=O)oc3c2C)OC1(C)C`, the IC50 with SK-BR-3 is 517 µM; in [2], more than 500 µM. For the same compound, the fold change (FC) in [4] was 3.7. The inhibition result in experiment [12], in experiment [13] and in experiment [14] was “inactive” in each case. Besides, the remaining Hsp90alpha/Aha1 complex level in the experiment filed under Homo sapiens [11] was 68%. Besides, in the experiment filed under Rattus norvegicus, the result was Active.

With `CO[C@@H]1[C@@H](O)[C@@H](O)[C@H](Oc2ccc3cc(NC(=O)C4CCCCC4)c(=O)oc3c2C)OC1(C)C`, in [1], the “Her2 downregulation (active/inactive call)” value was “Active”. Besides, the 50% inhibitory concentration (IC50) in the experiment with SK-BR-3 turned out to be 46.8 µM; in [2] it was 54.6 µM. In addition, the inhibition result in [3] is “Active”. Also, the fold change (FC) in [4] came to 1. The “Akt downregulation (active/not active)” value in [5] was “Active”. The “Raf1 downregulation (active/not active)” value in [6] was “Active”. Moreover, the result in experiment [7] was inactive. For the same compound, the Activity in the experiment listed under Homo sapiens [8] came to 22%. Also, the result in the experiment filed under Rattus norvegicus was Active.

Regarding `CCCC(=O)Nc1cc2ccc(O[C@@H]3OC(C)(C)[C@H](OC)[C@@H](O)[C@H]3O)c(C)c2oc1=O`, the IC50 with SK-BR-3 came to 313 µM; in [2], 466 µM. Also, the result (in experiment [10]; in the experiment listed under Rattus norvegicus) was Active. The inhibition entry in [3], in experiment [12], in experiment [13] and in experiment [14] was “inactive” throughout. Further, the fold change (FC) in experiment [4] came out at 1.1. Moreover, in the experiment filed under Homo sapiens [11], the remaining Hsp90alpha/Aha1 complex level came out at 100%.

Turning to `CCC(=O)Nc1cc2ccc(O[C@@H]3OC(C)(C)[C@H](OC)[C@@H](O)[C@H]3O)c(C)c2oc1=O`, the half-maximal inhibitory concentration (IC50) with SK-BR-3 was determined as 643 µM; in experiment [2], 504 µM. For the same compound, the outcome (in experiment [10]; in the experiment filed under Rattus norvegicus) was Active. In addition, the inhibition result in experiment [3], in experiment [12], in experiment [13] and in experiment [14] was “inactive” in each case. The fold change (FC) in [4] was 1.2. In the experiment listed under Homo sapiens [11], the remaining Hsp90alpha/Aha1 complex level was determined as 86%.

On to `CO[C@@H]1[C@@H](O)[C@@H](O)[C@H](Oc2ccc3cc(NC(=O)C4CCCC4)c(=O)oc3c2C)OC1(C)C`, for which the “Her2 downregulation (active/inactive call)” value in [1] is “Active”. Also, the IC50 with SK-BR-3 stood at 67 µM; in [2] it was 144 µM. Besides, in experiment [3], the inhibition entry is “Active”. Also, in [4], the fold change (FC) was determined as 2. Also, the “Akt downregulation (active/not active)” value in [5] is “Active”. Also, the “Raf1 downregulation (active/not active)” value in experiment [6] was “Active”. Further, the result in experiment [7] was inactive. Also, the remaining Hsp90alpha/Aha1 complex level in the experiment listed under Homo sapiens [11] was determined as 27%. For the same compound, in the experiment filed under Rattus norvegicus, the outcome was Active.
